Source: ChEMBL document CHEMBL1806374, “Synthesis, characterization and cytotoxicity of some novel 1,3-disubstituted-2,3-dihydro-2-iminobenzimidazoles” (Eur J Med Chem, 2011)

What was measured:
[1] = tested on: HT-29; assay: Antiproliferative activity against human HT-29 cells after 24 hrs by MTS assay; type: functional, cell-based; conditions: HT-29, 24 h
How it was run: (§1)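 Cells were seeded at 2 × 10⁴ per well. After 24 h the monolayers were washed and overlaid with medium containing compound, from a 0.5 mg/ml DMSO stock diluted 1:10 to 1:10 000. Untreated medium served as control. After 24 h, MTS was added for 2 h at 37 °C in 5% CO2, and A490 was read. Viability was expressed as % of control, averaged over three independent assays, and IC50/EC50 were taken from the plotted curves.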

[2] = Antiproliferative activity against at human Splenocytes after 24 hrs by MTS assay; type: cell-based; conditions: Splenocyte; how it was run: as §1
[3] = tested on: MDA-MB-231; assay: Antiproliferative activity against human MDA-MB-231 cells after 24 hrs by MTS assay; type: functional, cell-based; conditions: MDA-MB-231, 24 h; how it was run: as §1
[4] = tested on: MDA-MB-231; assay: Cytotoxicity against human MDA-MB-231 cells after 24 hrs by MTS assay; type: functional, cell-based; conditions: MDA-MB-231, 24 h; how it was run: as §1
[5] = tested on: HT-29; assay: Cytotoxicity against human HT-29 cells after 24 hrs by MTS assay; type: functional, cell-based; conditions: HT-29, 24 h; how it was run: as §1
[6] = Cytotoxicity against human Splenocytes after 24 hrs by MTS assay; type: cell-based; conditions: Splenocyte; how it was run: as §1

## N=c1n(CC(=O)N/N=C/c2ccc(F)cc2)c2ccccc2n1CC(=O)N/N=C/c1ccc(F)cc1
[1]
  EC50: 4.3 nM
[2]
  EC50: 16.9 nM

## CCOC(=O)C(C)N1C2=NC(=O)C(C)N2c2ccccc21 (stereo not drawn)
[1]
  EC50: 5.68 nM
[2]
  EC50: 0.542 nM
[3]
  EC50: 2.02 nM

## N=c1n(CC(=O)NCc2ccccc2)c2ccccc2n1CC(=O)NCc1ccccc1
[1]
  EC50: 0.205 nM
[4]
  IC50: 1.65 nM
[2]
  EC50: 7.74 nM

## N=c1n(CCCc2ccccc2)c2ccccc2n1CCCc1ccccc1
[2]
  EC50: 14.1 nM
[3]
  EC50: 1.39 nM
[5]
  IC50: 9.26 nM

## CCOC(=O)Cn1c(=N)n(CC(=O)OCC)c2ccccc21
[1]
  EC50: 2.37 nM
[4]
  IC50: 1.15 nM
[2]
  EC50: 14.3 nM

## N=c1n(CC(=O)NCCCN)c2ccccc2n1CC(=O)NCCCN
[4]
  IC50: 0.123 nM
[2]
  EC50: 0.05 nM
[5]
  IC50: 0.56 nM

## CN1CCN(C(=O)Cn2c(=N)n(CC(=O)N3CCN(C)CC3)c3ccccc32)CC1
[3]
  EC50: 1.59 nM
[5]
  IC50: 0.013 nM
[6]
  IC50: 1.38 nM

## N=c1n(CC(=O)N/N=C/c2cccc(F)c2)c2ccccc2n1CC(=O)N/N=C/c1cccc(F)c1
[1]
  EC50: 3.51 nM
[2]
  EC50: 11 nM
[3]
  EC50: 0.002 nM
